An excerpt weighted towards active compounds, which were near 1.4% of everything screened.
HTRA1 inhibitor: inhibitors of human serine peptidase HTRA1 | AID 504803 | inhibition, % at 5.96 µM | recombinant HTRA1, FP-rhodamine activity-based probe, fluorescence polarization | 340,000 tested, 0.5% active; in the data active = inhibition above about 36%;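 note: 0% = enzyme with DMSO and 100% = wells lacking enzyme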
ABHD4 inh: inhibitors of mouse ABHD4. Q8VD66. purified mABHD4, FP-Rh probe fluorescence polarization. inhibition, % at 8.92 µM. 370,000 tested, 0.54% active. AID 720543;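 active = inhibition exceeding the mean over every tested compound plus 3 SD, cut at about 30% in these data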;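 note: 0% = plate median of compound wells and 100% = S159A mutant with DMSO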
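Doses – 8.92 µM, single dose · Material – wild-type mouse ABHD4 protein · Replication – single well per compound (singlicate) · Measure – percent inhibition of probe binding, normalized to plate controls · Schedule – 45 min compound pre-incubation plus 60 min probe step, 25 °C · Detection – fluorescence polarization with parallel and perpendicular emission, 525/598 nm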
SIAE inh: inhibitors of human sialic acid acetylesterase SIAE; Q9HAT2; SIAE FP-Rh probe binding, fluorescence polarization; inhibition, % at 9.66 µM; 370,000 tested, 0.69% active;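 active = inhibition above a cutoff: mean of compounds within the control limits plus 3 SD of those, cut at about 17% in these data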;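 note: 0% = plate median of compound wells and 100% = probe without SIAE protein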
Target sequence (Q9HAT2 whole entry, looked up): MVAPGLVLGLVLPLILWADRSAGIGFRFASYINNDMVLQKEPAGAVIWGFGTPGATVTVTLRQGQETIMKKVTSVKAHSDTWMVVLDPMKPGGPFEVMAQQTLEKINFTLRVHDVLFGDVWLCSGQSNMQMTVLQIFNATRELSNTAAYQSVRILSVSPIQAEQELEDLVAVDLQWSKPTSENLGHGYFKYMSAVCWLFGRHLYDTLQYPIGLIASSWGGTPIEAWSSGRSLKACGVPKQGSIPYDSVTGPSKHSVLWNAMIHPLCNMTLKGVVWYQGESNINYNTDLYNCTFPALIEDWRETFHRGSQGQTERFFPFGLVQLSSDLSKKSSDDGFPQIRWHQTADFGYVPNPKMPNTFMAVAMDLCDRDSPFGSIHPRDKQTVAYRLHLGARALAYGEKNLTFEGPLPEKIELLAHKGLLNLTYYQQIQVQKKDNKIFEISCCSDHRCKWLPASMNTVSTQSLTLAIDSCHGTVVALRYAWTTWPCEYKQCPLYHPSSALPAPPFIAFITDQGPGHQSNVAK
RBBP9 inhibitor: inhibitors of human serine hydrolase RBBP9; O75884; recombinant RBBP9, FP-Rh probe fluorescence polarization; inhibition, % at 7.94 µM; 220,000 tested, 0.2% active; AID 1515;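 active = inhibition above the campaign mean of all tested compounds plus 3 SD, cut at about 14% in these data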;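 note: plate controls were DMSO wells with RBBP9 for no effect and wells lacking RBBP9 protein for full effect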
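Material: RBBP9 protein. Amount: RBBP9 at 2.5 µM in dispensed solution, before mixing. Schedule: 30 min then 45 min, 25 °C. Medium: Tris buffer pH 8.0, NaCl, Pluronic. Measured by: fluorescence polarization. Measure: percent inhibition from mP, scaled between DMSO and no-protein wells. Replication: one well per compound.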
RBBP9 confirm: human RBBP9 inhibition, confirmation | shares compounds with RBBP9 inhibitor | recombinant RBBP9, FP-Rh probe fluorescence polarization | inhibition, % at 7.94 µM | 410 tested, 36% active | AID 1537;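 active = inhibition above the hit cutoff derived for the primary screen, cut at about 15% in these data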;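 note: 0% = RBBP9 with DMSO and 100% = wells lacking RBBP9 protein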
HTRA1 conf: confirmation of human HTRA1 inhibitors. AID 540248. shares compounds with HTRA1 inhibitor. 1,600 tested, 66% active. recombinant HTRA1, FP-rhodamine activity-based probe, fluorescence polarization. inhibition, % at 5.96 µM;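 active = mean inhibition over three repeats above a set limit taken from the earlier primary screen, cut at about 37% in these data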;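 note: 0% = HTRA1 with DMSO and 100% = wells lacking HTRA1; inhibitors block probe binding so polarization drops and inhibition rises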
mABHD4 conf: confirmation of mouse ABHD4 inhibitors; shares compounds with ABHD4 inh; 1,800 tested, 55% active; inhibition, % at 8.92 µM; purified mABHD4, FP-Rh probe fluorescence polarization;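 active = mean inhibition across replicates above the hit cutoff set in the primary screen, cut at about 30% in these data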;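 note: 0% = wild-type ABHD4 with DMSO and 100% = catalytically dead S159A mutant with DMSO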
* marks the source's active call; other numbers are inactive results; . = no result shown.

SMILES	HTRA1 inhibitor	ABHD4 inh	SIAE inh	RBBP9 inhibitor	RBBP9 confirm	others
COc1ccc(/C=C/C(=O)Nc2ccccc2)cc1S(=O)(=O)N1CCOCC1	-4	-5	-3	37*	4
CC(=O)c1c(C(C)=O)c(C)n(-c2cccc3cccnc23)c1C	3	0	-7	29*	4
CCOC(=O)c1c(C)n(C)c2cc(Br)c(O)c(O)c12	9	30*	13	17*	31*	mABHD4 conf=5
COc1ccc([C@H]2CC(=O)C[C@@H](CCn3cc(C(C)C)nn3)O2)cc1	.	0	-4	.	.
COc1cc(C(=O)Nc2c(C(=O)O)[nH]c3ccccc23)cc(OC)c1OC	1	3	0	.	.
Cc1cc(C(=O)N/N=C/c2ccc(O)c(O)c2O)c(C)n1-c1ccccc1	67*	61*	15	18*	73*	HTRA1 conf=67*;mABHD4 conf=47*
CC(=O)OC(C(=O)Nc1ccccc1C)C(OC(C)=O)C(OC(C)=O)C(OC(C)=O)C(=O)Nc1ccccc1C (configuration not stated)	.	.	.	-2	.
CCOC(=O)CC1c2nc3ccccc3cc2CN1C(=O)OCC (configuration not stated)	3	-1	-2	.	.
CCn1c(SCC(=O)c2ccccc2)nnc1-c1cccnc1	12	3	1	15*	5
COc1ccc(NC(=O)CSc2nc3c(c(=O)n2C)SCC3)cc1OC	3	-3	1	.	.
Cc1ccc2c(c1)c1ccc3c(c1n2C)C(=O)C=CC3=O	40*	68*	-9	5	.	HTRA1 conf=62*;mABHD4 conf=85*
Cc1ccc(Nc2nc(-c3ccc(O)c(O)c3)cs2)nc1	.	42*	13	22*	46*	mABHD4 conf=53*
COC(=O)C1=CC(=O)C=C(OC)[C@@]12Oc1cc(C)cc(OC)c1C2=O	.	9	1	.	.
Cc1ccc(N2NC(=O)/C(=C/c3ccc(-c4ccc(Cl)c(C(=O)O)c4)o3)C2=O)cc1C	8	12	5	-1	.
CCOC(=O)c1nc2sc3c(c2c(=O)[nH]1)CCC(C)C3 (configuration not stated)	8	0	-3	16*	1
CCN=c1scc(C)n1/N=C/c1ccc(O)c(O)c1O	60*	60*	9	34*	61*	HTRA1 conf=81*;mABHD4 conf=49*
O=C1NC[C@@H](CCCCN2C[C@H](Cc3ccc(O)cc3)N(CCC3CCCCC3)C(=O)C2=O)N(CC2CCCCC2)C1=O	.	5	7	.	.
COCCN=c1scc(-c2cccs2)n1/N=C/c1ccc(O)c(O)c1O	79*	55*	-3	36*	63*	HTRA1 conf=67*
Cc1nc(CNC(=O)CC2C(=O)NCCN2Cc2cccc(Oc3ccccc3)c2)cs1 (configuration not stated)	44*	-5	7	4	.	HTRA1 conf=-14
Cc1ccc(CCP(=O)(O)CN2CCOCC2)cn1	2	-7	-4	18*	-2
COC(=O)c1ccc(N)cc1O	-4	-2	8	1	.
CCN(CC)c1ccc(NC(=O)c2ccc3c(c2)c(C)c(C)n3C)cc1	-4	15	10	30*	28*
N#C/C(=C\c1cc(O)c(O)c(O)c1)C(N)=O	18	38*	0	18*	20*	mABHD4 conf=20
CCC(=O)NC1=C(Cl)C(=O)C(NC(=O)CC)=C(Cl)C1=O	7	34*	7	59*	65*	mABHD4 conf=40*
CCOc1ccccc1NC(=S)/C(=C(\[O-])c1ccc2c(c1)OCCO2)[n+]1ccc(CC)cc1	3	10	4	-8	.
SMILES	HTRA1 inhibitor	ABHD4 inh	SIAE inh	RBBP9 inhibitor	RBBP9 confirm	others
CCN(CC)CCOc1ccc2c(c1)C(=NO)c1cc(OCCN(CC)CC)ccc1-2	-1	-4	2	-14	.
COC(=O)c1ccc(Sc2ccc(C)cc2)c(N)c1	-12	5	5	11	.
CC(=O)NC(c1ccccc1)c1c(O)ccc2ccccc12 (configuration not stated)	-7	-7	3	16*	17*
CC(C)(C)c1ccc(-c2nnc(SCC(=O)Nc3ccc(S(=O)(=O)Nc4nccs4)cc3)n2-c2ccc(Cl)cc2)cc1	.	-78	-44	.	.
CC(C)Cn1c(/C=N/Nc2nc3ccccc3[nH]2)nc2ccccc21	30	26	7	7	.
COC(=O)[C@]12C[C@H](CC(=O)NCCCCc3ccccc3)C(=O)N(Cc3ccccc3)C1=C[C@H](COCc1ccccc1)O[C@@H]2C	.	-7	3	.	.
c1ccc2sc(Nc3nc4cc5c(cc4s3)OCO5)nc2c1	-3	7	7	-4	.
Cc1ccc(Nc2nc(-c3ccc(F)cc3)cs2)nc1	-7	7	-5	.	.
CN(C)CCNC(=O)Cn1ccc2cc(S(=O)(=O)N3CCCCCC3)ccc21	5	4	2	.	.
C/C=C/c1cnc2c(c1)C(=O)N([C@H](C)CO)C[C@@H](C)[C@@H](CN(C)C(=O)NC1CCCC1)O2	6	0	9	.	.
c1ccc(-c2nc3ccccn3c2NCc2ccc3c(c2)OCO3)cc1	6	6	-2	-5	.
COc1ccc2c(c1)Sc1ccccc1N2	19	41*	1	16*	30*	mABHD4 conf=20
Cc1c(O)ccc(C(=O)CN2CCN(Cc3ccc4c(c3)OCO4)CC2)c1O	4	-1	3	68*	8
CCn1c(CSc2nccn2C)nc2cc(C(=O)O)ccc21	38*	.	.	15*	17*	HTRA1 conf=48*
COc1ccccc1N=Nc1ccc(O)c2ncccc12	81*	38*	15	.	.	HTRA1 conf=62*;mABHD4 conf=36*
CC1(C(=O)NCc2ccc(C(F)(F)F)cc2)CCN1Cc1ccccc1OC(F)F (configuration not stated)	.	-9	-3	.	.
COCCCNc1c2c3c(cccc3[nH]c1=O)C(=O)c1ccccc1-2	126*	109*	-6	49*	80*	HTRA1 conf=120*;mABHD4 conf=178*
NC(=O)c1ccc(-n2nnnc2SCC(=O)c2ccc(O)c(O)c2)cc1	29	23	5	-9	.
N#C/C(=C/c1ccc(O)c(O)c1)C(=O)NCc1ccc(Cl)cc1	81*	51*	5	.	.	HTRA1 conf=87*;mABHD4 conf=37*
Cc1cc(C)c2nc(NNC(=O)c3cc(=O)c4ccccc4o3)sc2c1	69*	40*	2	0	.	HTRA1 conf=59*;mABHD4 conf=61*
CC(=O)Nc1ccc(NC(=O)COc2cccc3ccccc23)cc1	0	0	4	.	.
Cc1ccc(CC2CC(=O)N(CCc3ccccc3)C2=O)cc1 (configuration not stated)	4	3	-6	-7	.
O=C(NN1C(=O)/C(=C/C=C/c2ccco2)SC1=S)c1ccccc1O	40*	31*	10	23*	15*	HTRA1 conf=19;mABHD4 conf=-26
O=C(Nc1nnc(C2=COCCO2)o1)c1ccc(Cc2ccccc2)cc1	15	-4	5	17*	5
COc1cccc2c1C(=O)c1c(O)c3c(c(O)c1C2=O)C[C@@](O)(C(C)=O)C[C@@H]3O[C@H]1C[C@H](N)[C@H](O)[C@H](C)O1	72*	62*	45*	27*	.	HTRA1 conf=74*;mABHD4 conf=48*

Compound activity from PubChem.
